Assay results taken from ChEMBL document CHEMBL2417369, “Synthesis and evaluation of heteroaryl substituted diazaspirocycles as scaffolds to probe the ATP-binding site of protein kinases” (Bioorg Med Chem, 2013).

How the values were obtained:
[1] = biological target: Tyrosine-protein kinase Lyn (Homo sapiens, UniProt P07948); experiment: Inhibition of LYN (unknown origin) at 30 uM by microfluidic mobility shift assay relative to control
How it was run: (§1)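 Single-point screen in a 24-enzyme kinase panel using a microfluidic assay. Each compound was tested at […] with ATP at roughly the Km for each enzyme. The pan-AGC inhibitor H-89 served as an internal control on every plate.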

[2] = biological target: Proto-oncogene tyrosine-protein kinase Src (Homo sapiens, UniProt P12931); experiment: Inhibition of SRC (unknown origin) at 30 uM by microfluidic mobility shift assay relative to control; how it was run: as §1
[3] = biological target: T1, Cytoplasmic tyrosine-protein kinase BMX (Homo sapiens) (UniProt P51813); experiment: Inhibition of BMX (unknown origin) at 30 uM by microfluidic mobility shift assay relative to control
T1 sequence (whole entry): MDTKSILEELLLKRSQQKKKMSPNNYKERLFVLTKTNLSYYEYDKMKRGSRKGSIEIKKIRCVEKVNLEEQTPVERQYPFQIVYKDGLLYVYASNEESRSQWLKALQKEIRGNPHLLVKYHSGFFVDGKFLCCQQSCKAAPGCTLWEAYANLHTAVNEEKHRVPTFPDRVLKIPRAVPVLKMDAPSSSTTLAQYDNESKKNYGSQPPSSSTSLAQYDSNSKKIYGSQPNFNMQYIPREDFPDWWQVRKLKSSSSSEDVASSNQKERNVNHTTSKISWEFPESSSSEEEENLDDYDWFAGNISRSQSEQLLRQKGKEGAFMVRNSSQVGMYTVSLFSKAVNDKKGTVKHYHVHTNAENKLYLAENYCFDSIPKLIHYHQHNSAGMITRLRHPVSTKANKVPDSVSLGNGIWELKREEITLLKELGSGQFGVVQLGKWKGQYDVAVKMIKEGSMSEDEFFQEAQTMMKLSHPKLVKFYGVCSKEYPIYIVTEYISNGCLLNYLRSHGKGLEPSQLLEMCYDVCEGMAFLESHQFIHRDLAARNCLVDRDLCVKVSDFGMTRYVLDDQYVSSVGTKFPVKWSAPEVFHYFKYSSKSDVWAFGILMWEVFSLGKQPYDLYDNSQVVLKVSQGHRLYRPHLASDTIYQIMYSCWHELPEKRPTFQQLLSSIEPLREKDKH
How it was run: (§2)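 Single-point screen at 30 µM test compound across a 24-kinase panel in a microfluidic assay format. ATP was set near each enzyme's Km,[ATP]. […] The pan-AGC inhibitor H-89 served as an internal control on every assay plate.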

[4] = biological target: T2, Serine/threonine-protein kinase Chk1 (Homo sapiens) (UniProt O14757); experiment: Inhibition of CHK1 (unknown origin) at 30 uM by microfluidic mobility shift assay relative to control; how it was run: as §1
T2 sequence (whole entry): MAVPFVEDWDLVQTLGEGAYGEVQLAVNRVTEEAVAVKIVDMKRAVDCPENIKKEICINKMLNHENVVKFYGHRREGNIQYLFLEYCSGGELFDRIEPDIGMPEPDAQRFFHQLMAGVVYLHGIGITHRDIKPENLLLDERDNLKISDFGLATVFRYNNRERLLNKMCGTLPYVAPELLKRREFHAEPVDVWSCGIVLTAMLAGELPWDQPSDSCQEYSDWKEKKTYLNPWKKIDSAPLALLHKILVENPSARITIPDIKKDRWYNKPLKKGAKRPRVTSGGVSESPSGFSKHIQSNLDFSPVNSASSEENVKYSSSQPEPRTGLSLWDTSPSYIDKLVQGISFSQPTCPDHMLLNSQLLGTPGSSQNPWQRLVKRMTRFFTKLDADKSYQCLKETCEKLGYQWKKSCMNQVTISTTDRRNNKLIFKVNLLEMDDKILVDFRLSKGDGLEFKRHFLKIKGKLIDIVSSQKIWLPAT

[5] = species: Homo sapiens; experiment: Inhibition of PKA (unknown origin) at 30 uM by microfluidic mobility shift assay relative to control; how it was run: as §1
[6] = biological target: Protein kinase C (PKC) (Homo sapiens) (UniProt O94806+P41743+P17252+P05129+Q05655+P05771+Q05513+Q02156+P24723+Q15139+Q04759); experiment: Inhibition of PKC (unknown origin) at 30 uM by microfluidic mobility shift assay relative to control; how it was run: as §1
[7] = biological target: Serine/threonine-protein kinase pim-1 (Homo sapiens) (UniProt P11309); experiment: Inhibition of PIM1 (unknown origin) at 30 uM by microfluidic mobility shift assay relative to control; how it was run: as §2
[8] = biological target: Serine/threonine-protein kinase Chk2 (Homo sapiens, UniProt O96017); experiment: Inhibition of CHK2 (unknown origin) at 30 uM by microfluidic mobility shift assay relative to control; how it was run: as §1
[9] = species: Homo sapiens; experiment: Inhibition of c-TAK (unknown origin) at 30 uM by microfluidic mobility shift assay relative to control
How it was run: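 Single-point screen against a 24-kinase panel in a commercial microfluidic assay format. Compounds were tested at 30 µM, with ATP at approximately the Km,[ATP] of each enzyme. H-89 was included on each assay plate as an internal control.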

[10] = tested on: Tyrosine-protein kinase ABL1 (Homo sapiens), P00519 [Q252H]; experiment: Inhibition of ABL Q252H mutant (unknown origin) at 30 uM by microfluidic mobility shift assay relative to control; format: protein assay; how it was run: as §2

Chain of Tyrosine-protein kinase Lyn (P07948 2-512 limits assumed): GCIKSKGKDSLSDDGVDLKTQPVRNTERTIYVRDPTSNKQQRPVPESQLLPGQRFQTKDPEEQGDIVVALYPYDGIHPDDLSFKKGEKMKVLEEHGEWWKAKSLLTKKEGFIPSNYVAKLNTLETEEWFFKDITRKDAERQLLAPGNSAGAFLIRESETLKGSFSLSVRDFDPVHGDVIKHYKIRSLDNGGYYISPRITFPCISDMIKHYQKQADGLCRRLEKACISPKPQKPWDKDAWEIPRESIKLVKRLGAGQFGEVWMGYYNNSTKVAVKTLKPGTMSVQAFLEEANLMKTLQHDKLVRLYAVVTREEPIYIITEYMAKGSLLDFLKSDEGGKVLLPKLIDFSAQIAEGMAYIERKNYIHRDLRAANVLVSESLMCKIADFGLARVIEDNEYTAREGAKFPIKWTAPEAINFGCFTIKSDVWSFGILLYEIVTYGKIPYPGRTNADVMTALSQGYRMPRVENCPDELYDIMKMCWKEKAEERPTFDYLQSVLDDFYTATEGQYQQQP
Chain of Serine/threonine-protein kinase pim-1 (Homo sapiens) (P11309 whole entry, looked up): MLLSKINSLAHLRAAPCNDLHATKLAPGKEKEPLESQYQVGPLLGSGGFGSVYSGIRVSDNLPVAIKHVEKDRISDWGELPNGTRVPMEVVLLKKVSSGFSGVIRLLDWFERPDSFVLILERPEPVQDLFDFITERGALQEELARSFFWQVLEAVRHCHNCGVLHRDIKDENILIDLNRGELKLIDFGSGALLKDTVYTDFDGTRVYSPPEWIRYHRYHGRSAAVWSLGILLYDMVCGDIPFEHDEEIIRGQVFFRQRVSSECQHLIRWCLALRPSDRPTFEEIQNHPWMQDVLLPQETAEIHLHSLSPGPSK
Chain of Serine/threonine-protein kinase Chk2 (O96017 whole entry): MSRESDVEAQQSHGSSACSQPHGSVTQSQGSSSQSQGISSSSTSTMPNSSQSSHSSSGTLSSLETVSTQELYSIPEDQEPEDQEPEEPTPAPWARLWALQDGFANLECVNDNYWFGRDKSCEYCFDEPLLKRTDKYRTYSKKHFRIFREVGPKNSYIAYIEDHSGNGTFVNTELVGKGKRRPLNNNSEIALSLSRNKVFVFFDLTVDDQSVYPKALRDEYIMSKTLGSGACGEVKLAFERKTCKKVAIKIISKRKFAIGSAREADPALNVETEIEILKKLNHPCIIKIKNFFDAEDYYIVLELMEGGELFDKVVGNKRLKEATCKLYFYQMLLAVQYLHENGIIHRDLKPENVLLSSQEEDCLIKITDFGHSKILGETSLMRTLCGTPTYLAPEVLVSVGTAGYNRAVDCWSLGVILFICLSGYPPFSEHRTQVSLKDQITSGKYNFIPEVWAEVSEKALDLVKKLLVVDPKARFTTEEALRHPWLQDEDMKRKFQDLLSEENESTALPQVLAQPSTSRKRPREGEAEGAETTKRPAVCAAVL
Chain of Proto-oncogene tyrosine-protein kinase Src (P12931 2-536 limits assumed): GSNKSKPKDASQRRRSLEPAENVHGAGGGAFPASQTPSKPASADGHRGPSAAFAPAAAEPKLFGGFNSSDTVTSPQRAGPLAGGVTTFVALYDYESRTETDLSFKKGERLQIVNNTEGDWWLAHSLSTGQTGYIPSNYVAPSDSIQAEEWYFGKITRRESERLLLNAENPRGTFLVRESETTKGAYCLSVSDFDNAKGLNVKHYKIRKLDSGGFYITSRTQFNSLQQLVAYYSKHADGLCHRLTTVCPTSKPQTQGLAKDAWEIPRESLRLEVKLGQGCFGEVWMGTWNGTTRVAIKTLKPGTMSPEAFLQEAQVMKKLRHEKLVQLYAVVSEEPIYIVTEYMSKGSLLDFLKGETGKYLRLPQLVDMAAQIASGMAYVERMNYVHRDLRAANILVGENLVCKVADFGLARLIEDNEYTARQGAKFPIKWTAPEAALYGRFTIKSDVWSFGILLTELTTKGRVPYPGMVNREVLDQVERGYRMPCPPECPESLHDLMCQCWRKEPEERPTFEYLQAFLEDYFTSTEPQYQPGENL

c1ccc(C2CCNC3(CCN(c4ncnc5[nH]cnc45)CC3)C2)cc1 (racemic)
inhibition [1]: 75%
inhibition [2]: 76%
inhibition [3]: 0%
inhibition [4]: 77%
inhibition [5]: 100%
inhibition [6]: 0%
inhibition [7]: 7%
inhibition [8]: 75%
inhibition [9]: 47%
inhibition [10]: 30%

c1ccc(CC2CCNC3(CCN(c4ncnc5[nH]cnc45)CC3)C2)cc1 (racemic)
inhibition [1]: 53%
inhibition [2]: 64%
inhibition [3]: 8%
inhibition [4]: 84%
inhibition [5]: 101%
inhibition [6]: 0%
inhibition [7]: 8%
inhibition [8]: 98%
inhibition [9]: 55%
inhibition [10]: 12%

c1ccc(CC2CCC3(CCN(c4ncnc5[nH]cnc45)CC3)NC2)cc1 (racemic)
inhibition [1]: 35%
inhibition [2]: 33%
inhibition [3]: 12%
inhibition [4]: 67%
inhibition [5]: 95%
inhibition [6]: 1%
inhibition [7]: 11%
inhibition [8]: 58%
inhibition [9]: 21%
inhibition [10]: 30%
